Experimental data: ChEMBL document CHEMBL3397022, “Absolute structures and bioactivities of euryspongins and eurydiene obtained from the marine sponge Euryspongia sp. collected at Iriomote Island” (Bioorg Med Chem, 2015)

Experiments:
Jurkat = assay: Cytotoxicity against human Jurkat cells after 48 hrs by MTT assay; assay type: cell-based
Summary of the method: (§1)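 Cells grown exponentially in RPMI-1640 with 10% FBS, penicillin and streptomycin at 37 °C, 5.0% CO2. Seeding: HCT-15 at 1.0 × 10^4 cells/well, Jurkat at 2.0 × 10^4 cells/well. Samples added in MeOH and incubated 48 h at 37 °C. MTT and lysis solution (40% DMF, 20% SDS, 2.0% acetic acid, 0.030% HCl) added, then shaken overnight at room temperature. Read at 570 nm.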

[1] = Cytotoxicity against human HuH7 cells […] by MTT assay; assay type: cell-based; conditions: Huh-7
Summary of the method: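 Huh-7 MTT assay: after sample treatment, MTT (5.0 mg/mL stock in saline) added for 90 min at 37 °C. Plate centrifuged at 300 × g for 5 min and supernatant removed. Cells solubilized in 0.040 N HCl in 2-propanol. Absorbance read at 590 nm; survival (%) calculated relative to untreated control.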

[2] = Cytotoxicity against human HCT15 cells after 48 hrs by MTT assay; assay type: cell-based; conditions: HCT-15, 48 h; summary of the method: as §1
[3] = molecular target: T1, Tyrosine-protein phosphatase non-receptor type 1 (Homo sapiens, UniProt P18031); assay: Inhibition of PTP1B (unknown origin) using pNPP as substrate incubated for 10 mins prior to substrate addition measured after 30 mins by microplate reader analysis
T1 sequence (P18031 whole entry): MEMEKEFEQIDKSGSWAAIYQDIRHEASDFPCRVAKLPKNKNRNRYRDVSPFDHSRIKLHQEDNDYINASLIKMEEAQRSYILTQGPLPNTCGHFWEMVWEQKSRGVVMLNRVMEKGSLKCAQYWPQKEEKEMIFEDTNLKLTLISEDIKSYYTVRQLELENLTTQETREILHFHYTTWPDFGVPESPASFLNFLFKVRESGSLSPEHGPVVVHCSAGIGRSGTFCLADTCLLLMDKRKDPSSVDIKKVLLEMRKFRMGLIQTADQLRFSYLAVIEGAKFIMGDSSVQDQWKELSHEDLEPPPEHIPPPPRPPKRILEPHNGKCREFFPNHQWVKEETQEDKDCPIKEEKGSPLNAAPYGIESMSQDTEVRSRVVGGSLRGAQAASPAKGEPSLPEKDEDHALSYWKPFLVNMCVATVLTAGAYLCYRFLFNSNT

| SMILES | IC50 (Jurkat) [µM] | IC50 [1] [µM] | IC50 [2] [µM] | IC50 [3] [µM] |
| --- | --- | --- | --- | --- |
| CC1=C[C@@H]2CC(C)(C)[C@H]1C[C@@H](O)c1ccoc12 | > 40 | > 100 | > 40 | > 40 |
| CC1=C[C@@H]2CC(C)(C)[C@H]1C[C@@H](O)C1=CC(=O)O[C@H]12 | > 40 | – | > 40 | > 40 |
| CO[C@@]12OC(=O)C=C1[C@H](O)C[C@H]1C(C)=C[C@@H]2CC1(C)C | > 35 | – | > 35 | > 35 |
| C=C/C=C1/CO[C@]2(OC)CC[C@@H](O)[C@@H](O)[C@@H]12 | > 40 | – | > 40 | > 40 |
| C=C/C=C(/CO)c1cc(O)ccc1O | > 50 | – | > 50 | > 50 |
| CC1=C[C@@H]2CC(C)(C)[C@H]1/C=C\c1ccoc12 [REL-DEHYDROEURYSPONGIN A] | > 45 | > 100 | > 45 | – |
